{"source": "ChEMBL document CHEMBL2331484", "about": "“Synthesis and biological evaluation of scopoletin derivatives” (Bioorg Med Chem, 2013)"}
{"test_system": "HUVEC", "assay": "Antiproliferative activity against HUVEC assessed as growth inhibition rate after 24 hrs by MTT assay", "type": "functional, cell-based", "conditions": "Homo sapiens", "procedure,_shortened": "(§1)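 HUVECs (passages 3–5, primary cord isolates) seeded at 1 × 10⁴ cells/well. Medium replaced with M199 containing 1% FBS plus compound. Viability read by MTT after 24 h. Percent inhibition was calculated from A570 minus A630 of treated versus control wells, and IC50 determined. Triplicate experiments, means ± SEM.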", "units": {"IC50": "µM"}}
{"molecule": "COc1cc2ccc(=O)oc2cc1OCC1CO1", "note": "(stereo not drawn)", "IC50": 5.3}
{"test_system": "HUVEC", "assay": "Antiproliferative activity against HUVEC assessed as growth inhibition rate at 100 uM after 24 hrs by MTT assay", "type": "functional", "conditions": "Homo sapiens, read-out: GI", "procedure,_shortened": "as §1", "units": {"inhibition of growth at 100 µM": "%"}}
{"molecule": "CCN(CC)CCOc1cc2oc(=O)ccc2cc1OC", "inhibition of growth at 100 µM": 3.1}
{"molecule": "COc1cc2ccc(=O)oc2cc1OCCN1CCCCC1", "inhibition of growth at 100 µM": 6.1}
{"molecule": "COc1cc2ccc(=O)oc2cc1OCC(=O)c1ccc(F)cc1", "inhibition of growth at 100 µM": 16.6}
{"molecule": "COc1cc2ccc(=O)oc2cc1OCCCCl", "inhibition of growth at 100 µM": 9.4}
{"molecule": "COc1cc2ccc(=O)oc2cc1OCC(O)CNC(C)C", "note": "(stereo not drawn)", "inhibition of growth at 100 µM": 6.3}
{"molecule": "COc1cc2ccc(=O)oc2cc1OCC1CO1", "note": "(stereo not drawn)", "inhibition of growth at 100 µM": 95.5}
{"test_system": "HUVEC", "assay": "Antiproliferative activity against HUVEC assessed as growth inhibition rate at 10 uM after 24 hrs by MTT assay", "type": "functional", "conditions": "Homo sapiens, read-out: GI", "procedure,_shortened": "as §1", "units": {"inhibition of growth at 10 µM": "%"}}
{"molecule": "CCN(CC)CCOc1cc2oc(=O)ccc2cc1OC", "inhibition of growth at 10 µM": 0.1}
{"molecule": "COc1cc2ccc(=O)oc2cc1OCCN1CCCCC1", "inhibition of growth at 10 µM": 0.1}
{"molecule": "COc1cc2ccc(=O)oc2cc1OCC(=O)c1ccc(F)cc1", "inhibition of growth at 10 µM": 3.6}
{"molecule": "COc1cc2ccc(=O)oc2cc1OCCCCl", "inhibition of growth at 10 µM": 0.1}
{"molecule": "COc1cc2ccc(=O)oc2cc1OCC(O)CNC(C)C", "note": "(stereo not drawn)", "inhibition of growth at 10 µM": 0.1}
{"molecule": "COc1cc2ccc(=O)oc2cc1OCC1CO1", "note": "(stereo not drawn)", "inhibition of growth at 10 µM": 62.2}
